This is an account of results in ChEMBL document CHEMBL1268848, “Selenium-containing analogs of SAHA induce cytotoxicity in lung cancer cells” (Bioorg Med Chem Lett, 2010).

Calls of active or inactive are those of the source. The rule behind the calls is not given here.

Assay [1] concerns NCI-H460. The experiment in a line: Cytotoxicity against human NCI-H460 by SRB assay. The class given is functional, cell-based.
The test system of assay [2] is NCI-H1299. The experiment in a line: Cytotoxicity against human NCI-H1299 by SRB assay. The class given is functional, cell-based. For orientation: The SRB assay estimates cell density from bound dye.
Assay [3] can be described thus: Cytotoxicity against human H441 by SRB assay. The class given is functional. The settings on record: NCI-H441.
For assay [4], the system named is NCI-H522. The experiment in a line: Cytotoxicity against human NCI-H522 by SRB assay. The class given is functional, cell-based. Put shortly: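 SRB cytotoxicity assay after 24 h drug exposure. Cells grown in DMEM with 10% FBS and penicillin/streptomycin at 37 °C under 5% CO2. Compounds taken from 10 mM DMSO stocks and diluted in medium over 0.1–50 μM, final DMSO 0.2%, with DMSO-only controls. IC50 obtained by non-linear regression of dose-response curves.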

The test system of assay [5] is A549. The experiment in a line: Induction of autophagy in human A549 cells assessed as increase in LC3II after 24 hrs relative to control. The class given is functional, cell-based. The procedure, abridged: (§1)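 A549 cells given 5 μM compound, with DMSO-treated controls, and harvested at times from 0 to 24 h. Lysis buffer: 20 mM Tris pH 7.4, 150 mM NaCl, 1 mM EDTA/EGTA, 1% Triton X-100, NaF, Na3VO4 and protease inhibitors, 10 min at 4°C. 10 μg protein run on SDS-PAGE and immunoblotted for LC3B, with actin as loading reference.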

The subject of assay [6] is A549. The experiment in a line: Cytotoxicity against human A549 cells by SRB assay. The class given is functional, cell-based.
The test system of assay [7] is NCI-H23. The experiment in a line: Cytotoxicity against human NCI-H23 by SRB assay. The class given is functional, cell-based.
In assay [8] the target is RAC-alpha serine/threonine-protein kinase (Homo sapiens) (UniProt P31749). The experiment in a line: Inhibition of AKT phosphorylation in human A549 at 5 uM after 24 hrs by Western blot analysis. The format is functional. The procedure, abridged:
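A549 cells treated 24 h with 5 μM compound, with DMSO controls. Lysed in Tris pH 7.4/NaCl/EDTA/EGTA/1% Triton X-100 buffer containing NaF, Na3VO4 and protease inhibitors, 10 min at 4°C, then cleared at 14,000 xg. 10 μg protein by BCA run on SDS-PAGE and blotted to PVDF. Probed with anti-pAKT and compared with pan-AKT.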

The subject of assay [9] is NCI-H226. The experiment in a line: Cytotoxicity against human NCI-H226 by SRB assay. The format is functional, cell-based.
The subject of assay [10] is A549. The experiment in a line: Induction of autophagy in human A549 cells assessed as increase in LC3II after 3 hrs relative to control. The class given is functional, cell-based. The procedure, abridged: as §1
Assay [11] concerns NCI-H2126. The experiment in a line: Cytotoxicity against human NCI-H2126 by SRB assay. The format is functional, cell-based.
The species named for assay [12] is Homo sapiens. As to conditions: at 5 µM.

RAC-alpha serine/threonine-protein kinase (Homo sapiens), sequence (P31749 whole entry): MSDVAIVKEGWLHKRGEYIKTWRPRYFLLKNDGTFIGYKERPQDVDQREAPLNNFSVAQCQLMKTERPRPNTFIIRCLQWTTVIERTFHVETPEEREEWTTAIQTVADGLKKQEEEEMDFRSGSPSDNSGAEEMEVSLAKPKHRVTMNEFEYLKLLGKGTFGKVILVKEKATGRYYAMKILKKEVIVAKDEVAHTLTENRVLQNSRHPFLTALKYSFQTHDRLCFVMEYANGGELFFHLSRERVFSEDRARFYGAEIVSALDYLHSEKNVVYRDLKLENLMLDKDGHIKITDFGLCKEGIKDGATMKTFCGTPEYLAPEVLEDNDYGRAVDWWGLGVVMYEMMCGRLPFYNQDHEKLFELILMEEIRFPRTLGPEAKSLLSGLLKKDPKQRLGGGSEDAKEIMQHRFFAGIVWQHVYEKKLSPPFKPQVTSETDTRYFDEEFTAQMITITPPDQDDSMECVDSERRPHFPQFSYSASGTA

A word on the IC50: it is the concentration at which inhibition is half-maximal. A lower IC50 goes with greater potency in that assay. In the case of `N#C[Se]CCCCCC(=O)Nc1ccccc1`, the IC50 in [1] was 1460 nM; in assay [2] it was 923 nM; in assay [3] it was 449 nM; in assay [4], 779 nM; in [6], 653 nM; in assay [7], 271 nM. Moreover, the IC50 is 1050 nM in assay [9] and 928 nM in assay [11]. Further, the outcome in assay [5] and in [10] was Active. Further, the inhibition entry in assay [8] and in assay [12] was “Active” throughout.
`O=C(CCCCCCC(=O)Nc1ccccc1)NO` [VORINOSTAT] registered an IC50 in assay [4] of 832 nM. Besides, in assay [8], the inhibition entry was “inactive”. Also, the result in assay [10] was inactive.
As to `O=C(CCCCC[Se][Se]CCCCCC(=O)Nc1ccccc1)Nc1ccccc1`, the IC50 in assay [1] amounted to 2130 nM; in assay [2] it was 438 nM; in [3], 92 nM; in [4], 188 nM; in [6], 370 nM; in [7] it was 279 nM. Besides, the IC50 in assay [9] worked out at 1730 nM; in assay [11], 1090 nM. Moreover, the outcome in assay [5] and in assay [10] was Active. The inhibition result in assay [8] and in [12] was “Active” throughout.
